Experimental data: ChEMBL document CHEMBL3994572, “Antiviral Triterpenes from the Twigs and Leaves of Lyonia ovalifolia” (J Nat Prod, 2016)

Tests used:
[1] = Selectivity index, ratio of TC50 for MDCK cells to IC50 for Influenza A virus (A/95-359) infected in MDCK cells; format: toxicity, cell-based; settings: dog, read-out: Selectivity Index
Summary of the method: (§1)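 MDCK cells (2.5 × 10^4/well) seeded 24 h, PBS-washed, infected with influenza A/95-359 at 100 TCID50 for 2 h, then exposed to graded compound concentrations until control CPE reached 4+. IC50 = minimal concentration inhibiting 50% of CPE (Reed and Muench); triplicate, at least three separate experiments. […] SI = TC50/IC50.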

[2] = Selectivity index, ratio of TC50 for African green monkey Vero cells to IC50 for Herpes simplex virus-1 F VR 733 infected in African green monkey Vero cells; format: toxicity; settings: read-out: Selectivity Index
Summary of the method: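 Vero cells (2.5 × 10^4/well) seeded 24 h, medium removed, infected with HSV-1 at 100 TCID50 for 2 h, then graded compound concentrations added until control CPE reached 4+. IC50 = minimal concentration inhibiting 50% CPE (Reed and Muench); triplicate, at least three separate experiments. […] SI = TC50/IC50.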

Human alphaherpesvirus 1 = test: Antiviral activity against Herpes simplex virus-1 F VR 733 infected in African green monkey Vero cells assessed as inhibition of virus-induced cytopathic effect; format: functional; settings: Human alphaherpesvirus 1, Strain F ATCC VR 733, Vero
Summary of the method: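 Vero cells (2.5 × 10^4/well) were seeded for 24 h, then the medium was removed. Cells were infected with HSV-1 at 100 TCID50 for 2 h, then given graded compound concentrations. Incubation continued until control CPE reached 4+. Runs were in triplicate, repeated at least three times. IC50 is the minimal concentration inhibiting 50% of CPE, by Reed and Muench.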

[3] = Cytotoxicity against African green monkey Vero cells assessed as growth inhibition after 48 hrs; format: cell-based; settings: chlorocebus sabaeus, read-out: TC50
Summary of the method: (§2)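 Vero or MDCK cells (2.5 × 10^4/well) were seeded for 24 h, then exposed to graded compound concentrations. After 48 h at 37 °C and 5% CO2, cytotoxicity was scored by CPE. TC50 was calculated by Reed and Muench analysis.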

Influenza A virus = test: Antiviral activity against Influenza A virus A/95-359 infected in MDCK cells assessed as inhibition of virus-induced cytopathic effect; format: functional, cell-based; settings: A/95-359, MDCK; summary of the method: as §1
[4] = Cytotoxicity against MDCK cells assessed as growth inhibition after 48 hrs; format: cell-based, Canis lupus familiaris; settings: dog, read-out: TC50; summary of the method: as §2
Coxsackievirus B3 = test: Antiviral activity against Coxsackievirus B3 infected in African green monkey Vero cells assessed as inhibition of virus-induced cytopathic effect; format: functional; settings: Enterovirus B
Summary of the method: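 Vero monolayers were infected with Cox B3 at 100 TCID50 and allowed 2 h adsorption at 37 °C. They were then washed with PBS and kept at 37 °C in MEM with 2% FBS, with or without graded concentrations of test compounds. Read-out was CPE.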

[5] = Selectivity index, ratio of TC50 for African green monkey Vero cells to IC50 for Coxsackievirus B3 infected in African green monkey Vero cells; format: toxicity; settings: read-out: Selectivity Index
Summary of the method: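 Vero monolayers infected with 100 TCID50 Coxsackie B3 virus, 2 h adsorption at 37 °C, PBS-washed, then held in MEM plus 2% FBS at 37 °C with graded compound concentrations. […] SI = TC50/IC50.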

Row | Compound | selectivity ratio [1] | selectivity ratio [2] | IC50 (Human alphaherpesvirus 1) [µM] | CC50 at 48 h [3] [µM] | IC50 (Influenza A virus) [µM] | CC50 at 48 h [4] [µM] | IC50 (Coxsackievirus B3) [µM] | selectivity ratio [5]
1 | CC(=O)OC[C@H]1O[C@@H](O[C@@H]2CC[C@]3(C)C4=C(CC[C@H]3C2(C)C)[C@]2(C(=O)O)CC[C@H]([C@H](C)CC[C@H](O)C(C)(C)O)[C@@]2(C)CC4)[C@H](O)[C@@H](O)[C@@H]1O | 1.7 | 3 | 6.4 | 19.3 | 11.1 | 19.3 | 11.1 | 1.7
2 | C[C@H](CC[C@H](O)C(C)(C)O)[C@H]1CC[C@@]2(C(=O)O)[C@@H]3CCC4=C(CC[C@@H](O)C4(C)C)C[C@H]3CC[C@]12C | 4 | 5.2 | 11.1 | 48.1 to 57.7 | 4.8 | 19.3 | 4.8 | 10
3 | C[C@H](CC[C@H](O)C(C)(C)O)[C@H]1CC[C@@]2(C(=O)O)C3=C(CC[C@]12C)[C@@]1(C)CC[C@@H](O)C(C)(C)[C@@H]1CC3 | 4.3 | 7.6 | 2.1 | 16 to 19.3 | 3.7 | 16 | 4.8 | 4
4 | C[C@H](CCC(=O)C(C)(C)O)[C@H]1CC[C@@]2(C(=O)O)[C@@H]3CCC4=C(CC[C@@H](O)C4(C)C)C[C@H]3CC[C@]12C | 3 | 4.3 | 3.7 | 16 | 2.1 | 6.4 | 2.1 | 7.6
